One assay relates to HepG2. The experiment in a line: Cytotoxicity against human HepG2 cells after 48 hrs by CCK-8 assay. The class given is functional, cell-based. The note with it: HepG2, 48 h. In outline:
(§1)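 Cells grown at 37 °C, 5% CO2 in medium with 10% FBS and penicillin/streptomycin: HepG-2 in MEM; QGY-7703, SMMC-7721 and QSG-7701 in 1640 medium. Seeded at 2×10^5 cells/well for 24 h, then exposed to varying compound concentrations or 1% DMSO vehicle for 48 h. CCK-8 added for 3 h more, absorbance read at 450 nm.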
A general note: Tetrazolium assays rely on reduction of a dye to a coloured formazan, in cell work by metabolically active cells.

The nature of assay [1]: Cytotoxicity against human QGY7703 cells after 48 hrs by CCK-8 assay. The class given is functional, cell-based. The note with it: QGY-7703, 48 h. The method in brief: as §1
A further assay has as its system SMMC-7721. The experiment in a line: Cytotoxicity against human SMMC7721 cells after 48 hrs by CCK-8 assay. The note with it: SMMC-7721, 48 h. Type of assay: functional, cell-based. In outline: as §1
A short description of assay [2]: Cytotoxicity against human QSG7701 cells after 48 hrs by CCK-8 assay. The class given is cell-based. The note with it: QSG7701, 48 h. The method in brief: as §1
Assay [3] is described as follows: Growth inhibition of human QGY7703 cells at 10 uM after 48 hrs by CCK-8 assay relative to control. Type of assay: functional. The note with it: QGY-7703, 48 h, read-out: GI. In outline: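 QGY-7703 cells were kept in 1640 medium with 10% FBS and penicillin/streptomycin at 37 °C, 5% CO2, then seeded at 2×10^5 cells/well for 24 h. They were treated once at 10 μM for 48 h, followed by CCK-8 for 3 h and A450. Values are percentage inhibition relative to untreated control cells.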

Assay [4] deals with QGY-7703. The experiment in a line: Induction of apoptosis in human QGY7703 cells assessed as late apoptotic cells at 7.5 uM after 48 hrs by Annexin V-FITC/propidium iodide staining-based flow cytometric analysis (reference value: 4.25%). Type of assay: functional. The method in brief: (§2)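 QGY-7703 cells were seeded at 5×10^5 cells/mL for 24 h, then given 3.75, 7.5, 15 or 30 μM, or DMSO control, for 48 h. Floating and trypsinized adherent cells were pooled, washed twice in cold PBS and resuspended in binding buffer. They were stained with annexin V-FITC/PI for 15 min at room temperature in the dark and analysed by flow cytometry. Mean ± SD of three independent experiments.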
(In general: Flow cytometry measures light scatter and fluorescence of single cells or particles in a stream.)

Assay [5] deals with QGY-7703. The experiment in a line: Induction of apoptosis in human QGY7703 cells assessed as early apoptotic cells at 7.5 uM after 48 hrs by Annexin V-FITC/propidium iodide staining-based flow cytometric analysis (reference value: 2.63%). Type of assay: functional. In outline: as §2
The test system of assay [6] is QGY-7703. The experiment in a line: Induction of apoptosis in human QGY7703 cells assessed as early apoptotic cells at 3.75 uM after 48 hrs by Annexin V-FITC/propidium iodide staining-based flow cytometric analysis (reference value: 2.63%). Type of assay: functional. In outline: as §2
In assay [7] the test system is QGY-7703. The experiment in a line: Induction of apoptosis in human QGY7703 cells assessed as early apoptotic cells at 15 uM after 48 hrs by Annexin V-FITC/propidium iodide staining-based flow cytometric analysis (reference value: 2.63%). The class given is functional. The method in brief: as §2
The test system of assay [8] is QGY-7703. The experiment in a line: Induction of apoptosis in human QGY7703 cells assessed as early apoptotic cells at 30 uM after 48 hrs by Annexin V-FITC/propidium iodide staining-based flow cytometric analysis (reference value: 2.63%). The class given is functional. In outline: as §2
Assay [9] concerns QGY-7703. The experiment in a line: Induction of apoptosis in human QGY7703 cells assessed as late apoptotic cells at 3.75 uM after 48 hrs by Annexin V-FITC/propidium iodide staining-based flow cytometric analysis (reference value: 4.25%). Type of assay: functional. In outline:
as §2

The test system of assay [10] is QGY-7703. The experiment in a line: Induction of apoptosis in human QGY7703 cells assessed as late apoptotic cells at 15 uM after 48 hrs by Annexin V-FITC/propidium iodide staining-based flow cytometric analysis (reference value: 4.25%). Type of assay: functional. In outline: as §2
The test system of assay [11] is QGY-7703. The experiment in a line: Induction of apoptosis in human QGY7703 cells assessed as late apoptotic cells at 30 uM after 48 hrs by Annexin V-FITC/propidium iodide staining-based flow cytometric analysis (reference value: 4.25%). Type of assay: functional. The method in brief:
as §2

For orientation: IC50 means the concentration needed to halve the response being measured. High values mean weaker potency in that assay, low ones greater potency in that assay.

Molecules are shown by their SMILES.

In the case of `COc1ccc2c(=O)c3c(OC)cc(OC)c(-c4cccc(C)c4)c3oc2c1OC`, the IC50 is 5 µM with HepG2, 13.3 µM in assay [1], 14.8 µM in the assay on SMMC-7721 and greater than 100 µM in assay [2]. Moreover, the inhibition of growth at 10 µM in [3] is 51.4%.
In the case of `COc1ccc2c(=O)c3c(OC)cc(OC)c(-c4ccc(C(F)(F)F)cc4)c3oc2c1OC`, the inhibition of growth at 10 µM in assay [3] worked out at 5.23%.
On to `COc1ccc2c(=O)c3c(OC)cc(OC)c(-c4ccc(C(C)(C)C)cc4)c3oc2c1OC`, for which the IC50 in the assay on HepG2 is 39.2 µM; in assay [1] it was 33.1 µM; with SMMC-7721 it was 18.2 µM; in assay [2], greater than 100 µM. Further, the inhibition of growth at 10 µM in assay [3] amounted to 56.3%.
As for `COc1ccc2c(=O)c3c(OC)cc(OC)c(-c4ccc(C(C)=O)cc4)c3oc2c1OC`, the inhibition of growth at 10 µM in assay [3] stood at 13.2%.
The same measure, in the same setting: the result for `COC(=O)c1ccc(-c2c(OC)cc(OC)c3c(=O)c4ccc(OC)c(OC)c4oc23)cc1` reads -5.48%; that for `COc1ccc2c(=O)c3c(OC)cc(OC)c(-c4ccc(S(C)(=O)=O)cc4)c3oc2c1OC`, 1.59%; that for `COc1ccc2c(=O)c3c(OC)cc(OC)c(-c4ccc(C#N)cc4)c3oc2c1OC`, -1.84%.
Same read-out and setting: the result for `COc1ccc2c(=O)c3c(OC)cc(OC)c(-c4cccc(C=O)c4)c3oc2c1OC` reads 13%.
`COc1ccc2c(=O)c3c(OC)cc(OC)c(-c4ccccc4F)c3oc2c1OC`: the IC50 is 48.9 µM with HepG2, 39.6 µM in [1], 26.8 µM in the assay with SMMC-7721 and 20.7 µM in assay [2]. The inhibition of growth at 10 µM in assay [3] amounted to 52.4%.
As for `COc1ccc2c(=O)c3c(OC)cc(OC)c(-c4cccc(C#N)c4)c3oc2c1OC`, the inhibition of growth at 10 µM in assay [3] was -4.17%.
With `COc1cccc(-c2c(OC)cc(OC)c3c(=O)c4ccc(OC)c(OC)c4oc23)c1`, the IC50 in the assay with HepG2 was determined as 28.7 µM; in [1], 11.9 µM; in the assay with SMMC-7721, 10.6 µM; in assay [2] it was 48.1 µM. Besides, the inhibition of growth at 10 µM in [3] is 55.2%.
Regarding `COc1ccc2c(=O)c3c(OC)cc(OC)c(-c4cccc(C(F)(F)F)c4)c3oc2c1OC`, in assay [3], the inhibition of growth at 10 µM turned out to be 30%.
Consider `COc1cc(OC)cc(-c2c(OC)cc(OC)c3c(=O)c4ccc(OC)c(OC)c4oc23)c1`, for which the IC50 came to 45 µM in the assay on HepG2, 31.9 µM in [1], 31.5 µM in the assay with SMMC-7721 and 33.1 µM in assay [2]. Further, in assay [3], the inhibition of growth at 10 µM turned out to be 58%.
Take `COc1ccc2c(=O)c3c(OC)cc(OC)c(-c4cccnc4)c3oc2c1OC`: the inhibition of growth at 10 µM in assay [3] stood at 18%.
For `COc1ccc2c(=O)c3c(OC)cc(OC)c(-c4ccccc4OC(F)(F)F)c3oc2c1OC`, in assay [3], the inhibition of growth at 10 µM is 33%.
Consider `COc1ccc2c(=O)c3c(OC)cc(OC)c(-c4ccc(F)c(F)c4)c3oc2c1OC`, for which the inhibition of growth at 10 µM in [3] is 5.85%.
Same read-out and setting: the result for `COc1ccc2c(=O)c3c(OC)cc(OC)c(-c4cccc(F)c4)c3oc2c1OC` reads 35.2%.
Regarding `COc1ccc2c(=O)c3c(OC)cc(OC)c(-c4cc(C)ccc4C)c3oc2c1OC`, the IC50 turned out to be 28.6 µM in the assay on HepG2, 24.6 µM in assay [1], 17 µM in the assay on SMMC-7721 and 90.7 µM in [2]. Besides, the inhibition of growth at 10 µM in [3] stood at 54.3%.
For `COc1ccc2c(=O)c3c(OC)cc(OC)c(-c4cc(F)ccc4F)c3oc2c1OC`, the inhibition of growth at 10 µM in assay [3] worked out at 17.4%.
Consider `COc1ccc2c(=O)c3c(OC)cc(OC)c(-c4ccc(C)cc4)c3oc2c1OC`, for which the IC50 with HepG2 worked out at 24.6 µM; in [1] it was 14.1 µM; in the assay on SMMC-7721, 3.15 µM; in assay [2] it was 66.3 µM. Moreover, the inhibition of growth at 10 µM in assay [3] amounted to 68.1%.
On to `COc1ccc2c(=O)c3c(OC)cc(OC)c(-c4ccc(C(C)C)cc4)c3oc2c1OC`, for which the 50% inhibitory concentration (IC50) in the assay with HepG2 is 32.5 µM; in assay [1], 26.1 µM; with SMMC-7721 it was 20.1 µM; in [2], greater than 100 µM. Further, the inhibition of growth at 10 µM in [3] was 52.7%.
Turning to `COc1cc(OC)c2c(=O)c3ccc(OC)c(OC)c3oc2c1`, the inhibition of growth at 10 µM in assay [3] is 14.1%.
In the case of `COc1ccc2c(=O)c3c(OC)cc(OC)c(-c4ccccc4)c3oc2c1OC`, the Activity is 12.12% in the assay with QGY-7703 [4]; 8.63% in the assay with QGY-7703 [5]; 2.61% in the assay with QGY-7703 [6]; 10.58% with QGY-7703 [7]; 15.81% in the assay on QGY-7703 [8]; 4.6% in the assay on QGY-7703 [9]. Besides, the values for the Activity with QGY-7703 [10] and in the assay with QGY-7703 [11] were 18.82% and 23.27%, respectively. For the same molecule, the IC50 was 19.2 µM in the assay on HepG2, 6.27 µM in assay [1], 7.5 µM in the assay on SMMC-7721 and greater than 100 µM in assay [2]. The inhibition of growth at 10 µM in [3] was 66.5%.
Regarding `COc1ccc2c(=O)c3c(OC)cc(OC)c(-c4cc(C(F)(F)F)cc(C(F)(F)F)c4)c3oc2c1OC`, the inhibition of growth at 10 µM in assay [3] was 14.2%.
As to `COc1ccc2c(=O)c3c(OC)cc(OC)c(-c4ccc(C=O)cc4)c3oc2c1OC`, the inhibition of growth at 10 µM in assay [3] was found to be 19.7%.
Take `COc1ccc2c(=O)c3c(OC)cc(OC)c(-c4cc(F)cc(F)c4)c3oc2c1OC`: the inhibition of growth at 10 µM in assay [3] turned out to be 11.2%.
The same measure, in the same setting: the result for `COc1ccc2c(=O)c3c(OC)cc(OC)c(-c4ccc(OC(F)(F)F)cc4)c3oc2c1OC` reads 0.53%; that for `COc1ccc2c(=O)c3c(OC)cc(OC)c(-c4ccc(F)cc4)c3oc2c1OC`, 13.9%.
In the case of `CCc1ccc(-c2c(OC)cc(OC)c3c(=O)c4ccc(OC)c(OC)c4oc23)cc1`, the IC50 with HepG2 was 28 µM; in [1], 22.6 µM; in the assay on SMMC-7721 it was 16.4 µM; in assay [2], 69.2 µM. In [3], the inhibition of growth at 10 µM is 77.1%.
`O=c1[nH]cc(F)c(=O)[nH]1` [FLUOROURACIL]: the IC50 in the assay on HepG2 came out at 12.5 µM; in assay [1], 15.7 µM; in the assay with SMMC-7721, 14.6 µM; in assay [2], 0.6 µM.

Values taken from ChEMBL document CHEMBL2434864, “Synthesis and biological evaluation of phenyl substituted polyoxygenated xanthone derivatives as anti-hepatoma agents” (Eur J Med Chem, 2013).
